# Measurements: PubChem BioAssay
# Activity calls are given as the source filed them.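 How the source made its calls, unless noted: active means visual image review flags a hit and inhibition of aggregation exceeds 20%; inconclusive means visual hit but inhibition at or below 20%; inactive means no hit on visual image review.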
# Key:
# [1] = inhibitors of TNFa-induced NFkB p65 translocation, primary screen, imaging, HUVEC, MLSMR starter and 10KST1 sets (AID 438;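 active means inhibition above 20% together with a positive visual image hit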;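 further: compound added about 3h40 before a 20 min TNFalpha stimulation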;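 on inhibition: signal is the nuclear over cytoplasmic p65 intensity ratio per well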); conditions: HUVEC TNFa-induced p65 nuclear translocation; cell count: measured here: nuclei count (cytotoxicity indicator), at 2.08 µM; inhibition: at 2 µM, stronger effect = higher value, 0% TNFa-plus-vehicle, 100% no-TNFa wells
# [2] = inhibitors of mutant huntingtin aggregation, primary screen, imaging, exon1htt(103Q)mCFP cells, high-content imaging (AID 483); conditions: exon1htt(103Q)mCFP cell line, aggregate imaging, at 2 µM; inhibition of aggregation: stronger effect = higher value; nuclei count: measured here: cell count, toxicity;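 further: compound exposure lasted 3 days before fixation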;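 on nuclei count: percent of the per-plate median nuclei count of sample wells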
# [3] = inhibitors of E-selectin induction by TNFa, primary screen, imaging, HUVEC, immunofluorescence, MLSMR starter and 10KST1 sets (AID 487;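 active means visually confirmed hit in the image check and inhibition above 20%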;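 on inhibition: signal is fraction of cell area covered by stained E-selectin grains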;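 on nuclei count: 100% = median nuclei count of all wells on the same plate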); conditions: HUVEC TNFalpha-induced E-selectin immunofluorescence imaging, at 2 µM; inhibition: stronger effect = higher value; nuclei count: measured here: cell number, toxicity
# [4] = target: Voltage-gated potassium channel subunit beta-2 (Rattus norvegicus) (UniProt P62483); experiment: KvBeta enzyme negative modulators, primary screen, biochemical, NADPH fluorescence (AID 622;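 active means fluorescence slope higher than the sample average by over 3 SD, cut at about -0.22 in these data, passing the limit was not always enough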;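 further: slope of raw intensity against log time taken from 70 to 1610 s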); conditions: recombinant KvBeta, 4-cyanobenzaldehyde reduction, at 10 µM, stronger effect = higher value
# [5] = target: Voltage-gated potassium channel subunit beta-2 (Rattus norvegicus) (UniProt P62483); experiment: KvBeta positive modulators, primary screen, biochemical, NADPH fluorescence (AID 623;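 active means NADPH fluorescence slope more negative than the mean of all samples by about 3 SD, 99.7% confidence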;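 further: fluorescence intensity change per second fitted from 20 to 320 s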); conditions: Recombinant KvBeta, NADPH fluorescence decrease slope, 10 min; at 10 µM; stronger effect = lower value
# [6] = target: Muscarinic acetylcholine receptor M4 (Homo sapiens) (UniProt P08173); experiment: compounds altering M4/GIRK thallium flux, either direction, primary screen, M4 allosteric agonist project, cell-based, HEK293 M4/GIRK, BTC-AM (AID 625;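 active means fluorescence slope after compound addition differing from the mean of all tested samples at 99.7% confidence, mostly higher but some lower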;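 further: thallium influx through GIRK channels coupled to M4 in HEK293 cells with BTC-AM dye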); conditions: at 10 µM, actives lie on both sides
# Method in brief: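 Material – HEK293 cells with M4 receptor and GIRK channels · Buffer or medium – pH 7.3 thallium assay buffer · Doses – one dose, 10 µM final · Timing – cells overnight at 37 °C, BTC-AM loading 1 h, reads 2 min total · Measured by – kinetic fluorescence with BTC-AM dye · Controls – carbachol and DMSO controls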
# [7] = inhibitors of Sendai virus-induced IRF3 signaling, primary screen, TLR/RLR signaling modifier project, cell-based, Sendai virus stimulus, luciferase, 10K MLSCN set (AID 602276;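 active means inhibition at or above 50% at 10 µM; inactive means inhibition below 50%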;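 further: firefly luciferase from ISG56 promoter only with Renilla not read in this screen; 0% = Sendai virus plus DMSO and 100% = medium plus DMSO without virus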); conditions: HEK293 RL24 IRF3 luciferase reporter, at 10 µM, stronger effect = higher value
# [8] = inhibitors of poly I:C-induced TLR3 signaling, primary screen, cell-based, poly I:C stimulus, luciferase, 10K MLSCN set (AID 602277;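 active means inhibition of the reporter signal at or above 50%; inactive means inhibition below 50%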); conditions: HEK293-TLR3 RL24 IRF3 luciferase reporter, at 10 µM, stronger effect = higher value
# Sequence of Muscarinic acetylcholine receptor M4 (Homo sapiens) (P08173 whole entry, looked up): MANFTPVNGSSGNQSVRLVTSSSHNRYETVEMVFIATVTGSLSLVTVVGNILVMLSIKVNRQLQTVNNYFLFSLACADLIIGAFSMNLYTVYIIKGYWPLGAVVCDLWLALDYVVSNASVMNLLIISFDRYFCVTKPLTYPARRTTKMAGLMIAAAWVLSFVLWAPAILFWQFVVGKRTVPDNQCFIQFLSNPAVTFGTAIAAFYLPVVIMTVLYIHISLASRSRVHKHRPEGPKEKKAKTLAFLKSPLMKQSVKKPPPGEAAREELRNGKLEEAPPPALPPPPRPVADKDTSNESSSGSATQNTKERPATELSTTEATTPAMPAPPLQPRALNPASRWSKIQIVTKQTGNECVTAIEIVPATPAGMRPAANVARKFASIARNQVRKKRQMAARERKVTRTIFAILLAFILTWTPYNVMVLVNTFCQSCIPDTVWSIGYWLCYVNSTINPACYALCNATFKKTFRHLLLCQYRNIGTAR
# Sequence of Voltage-gated potassium channel subunit beta-2 (Rattus norvegicus) (P62483 whole entry, looked up): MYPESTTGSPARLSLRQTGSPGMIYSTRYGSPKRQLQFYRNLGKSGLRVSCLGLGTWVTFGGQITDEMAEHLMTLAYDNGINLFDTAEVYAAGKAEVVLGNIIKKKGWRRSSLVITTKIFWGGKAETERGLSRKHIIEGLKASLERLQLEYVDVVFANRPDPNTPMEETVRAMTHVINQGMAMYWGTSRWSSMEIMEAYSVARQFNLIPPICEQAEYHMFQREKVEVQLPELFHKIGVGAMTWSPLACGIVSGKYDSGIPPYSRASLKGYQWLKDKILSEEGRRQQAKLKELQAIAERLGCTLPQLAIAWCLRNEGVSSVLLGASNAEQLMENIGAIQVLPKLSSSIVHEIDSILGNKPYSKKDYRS
Structure (SMILES),cell count [1],inhibition [1],inhibition of aggregation [2],nuclei count [2] [%],inhibition [3],nuclei count [3] [%],fluorescence slope [4],NADPH fluorescence slope [5],fluorescence slope [6],inhibition [7],inhibition [8]
CCOc1ccc(-n2c(=O)cc(N3CCN(c4ccccc4)CC3)[nH]c2=O)cc1,542,-4.4% (inactive),-3.5% (inactive),87.1,-40.5% (inactive),108,-0.411 (inactive),-1.6e-05 (inactive),0.00553 (inactive),12.1% (inactive),11.2% (inactive)
O=C(NCC1CCCO1)C1CC(c2ccc(Cl)c(Cl)c2)=NO1 (centres undefined),838,-0.7% (inactive),4.4% (inactive),103,-247% (inactive),132,-0.472 (inactive),-3.1e-05 (inactive),0.00536 (inactive),3.78% (inactive),-3.62% (inactive)
Nc1nc(-c2ccccc2Br)cs1,392,4.7% (inactive),-8.3% (inactive),110,-133% (inactive),119,-0.574 (inactive),-1.6e-05 (inactive),0.00573 (inactive),-14.5% (inactive),-27% (inactive)
CCOC(=O)C1=C(c2ccccc2)Nc2nc(C)nn2C1c1cccc(OC)c1OC (centres undefined),613,1.7% (inactive),-13.2% (inactive),111,-152% (inactive),149,-0.508 (inactive),-0.000215 (inactive),0.00365 (inactive),5.33% (inactive),15.1% (inactive)
CCCCNC(=O)OC(C)CNC(=O)Oc1cccc(C)c1 (centres undefined),482,7.6% (inactive),13.4% (inactive),92.7,41.7% (inactive),74.5,-0.471 (inactive),-2.9e-05 (inactive),0.00498 (inactive),22.3% (inactive),15.6% (inactive)
CCOC(=O)c1cc(-c2ccc(Cl)s2)nc2c1c(C)nn2C,473,-11% (inactive),-13.7% (inactive),95,-142% (inactive),106,-0.494 (inactive),-1.5e-05 (inactive),0.00338 (inactive),8.23% (inactive),-18.9% (inactive)
Cc1ccc(S(=O)(=O)NC(C(=O)OCC(=O)NC2CCS(=O)(=O)C2)C(C)C)cc1 (centres undefined),654,-10.1% (inactive),9.6% (inactive),93.4,-40.2% (inactive),109,-0.578 (inactive),9.1e-06 (inactive),0.0094 (inactive),-14% (inactive),18.4% (inactive)
Cn1nnnc1SCC(=O)Nc1ccccc1C(=O)NCc1ccccc1,368,7.2% (inactive),0.2% (inactive),98.6,-74.8% (inactive),124,-0.275 (inactive),-2.2e-05 (inactive),0.00734 (inactive),-6.6% (inactive),-17.1% (inactive)
O=C(NC1CC2CCC1C2)C1COc2ccccc2O1 (centres undefined),297,-3.7% (inactive),1.9% (inactive),89.3,18.8% (inactive),97.5,-0.46 (inactive),-3.9e-05 (inactive),0.00453 (inactive),0.357% (inactive),-2.86% (inactive)
COC(=O)c1sc(NC(=O)COc2ccccc2OC)nc1C,368,-4.7% (inactive),-9.7% (inactive),96.7,-153% (inactive),122,-0.229 (inactive),-2.1e-05 (inactive),0.00636 (inactive),9.11% (inactive),2.53% (inactive)
COc1cc(NC(=O)Cc2cccs2)ccc1-n1cnnn1,299,0% (inactive),-26.9% (inactive),100,-50.9% (inactive),112,-0.543 (inactive),-3.6e-05 (inactive),0.00442 (inactive),18.4% (inactive),21.1% (inactive)
COc1ccccc1-c1coc2c(CN3CCN(CCO)CC3)c(O)ccc2c1=O,615,-0.2% (inactive),-9.4% (inactive),102,-16% (inactive),105,-0.027 (active),5.8e-06 (inactive),0.0043 (inactive),12.9% (inactive),5.54% (inactive)
Cc1ccc(OCC(=O)NCCN2CCCC2)cc1,424,0% (inactive),5% (inactive),101,-65.5% (inactive),102,-0.404 (inactive),-0.000132 (inactive),0.00568 (inactive),15.6% (inactive),28% (inactive)
CCn1c(=O)cc(SCC(=O)N2CCN(C3CCCCC3)CC2)c2ccccc21,417,-5.2% (inactive),-6.7% (inactive),131,-69.8% (inactive),108,-0.565 (inactive),1.7e-06 (inactive),0.0055 (inactive),8.4% (inactive),65.5% (active)
